The record followed here is PubChem BioAssay AID602159 (Southern Research Specialized Biocontainment Screening …, 2011).

This assay concerns HEp-2 RSV CPE, time of addition, CellTiter-Glo viability. Nature of the assay: stage of RSV life cycle blocked in HEp-2 – cell-based, set 2, mechanism study for RSV inhibitor project, late-stage follow-up (AID 602159). To be noted: at 25 µM, stronger effect = higher value. Put shortly:
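Test system: RSV-infected HEp-2 cells / Incubation: compound dosing 1 h pre- to 24 h post-infection, six-day incubation / Doses: single 25 µM compound dose, 0.5% DMSO final / Measure: percent viable cells, compared across compound addition times / Technique: CellTiter-Glo ATP luminescence at day 6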

[1] abbreviates: measured here: added 1 h before infection.
The mark [2] stands for this setting: measured here: added 1 h post infection.
[3] abbreviates: measured here: added 12 h post infection.
Where [4] appears, read: measured here: added 24 h post infection.

The term viability denotes a read-out of living cells in per cent, often relative to untreated cells.

Consider `CN(C)c1ccc(Cn2c(=O)n(Cc3ccc(C(=O)NCC4COC4)cc3)c(=O)c3ccccc32)cc1`, for which the viability (added at infection) is 91.3%. Also, under “added 21 h post infection”, the viability was 96.4%. Under setting [1], this molecule gave a viability of 90.1%. The same molecule came in with a viability under setting [2] of 91.6%. The viability under setting [3] was determined as 73.2%. For the same molecule, the viability under setting [4] is 78.7%.

`COCCCNC(=O)c1ccc(Cn2c(=O)c3ccccc3n(Cc3ccc([N+](=O)[O-])cc3)c2=O)cc1`: the viability (added at infection) is 72.1%. Moreover, for the setting “added 21 h post infection”, the viability was determined as 80.1%. The molecule further yielded a viability under setting [1] of 52.3%. The same molecule displayed a viability under setting [2] of 70.2%. The same molecule came in with a viability under setting [3] of 81.9%. Also, the viability under setting [4] stood at 68%.

On to `COCCCNC(=O)c1ccc(Cn2c(=O)c3ccccc3n(Cc3ccc(C(C)C)cc3)c2=O)cc1`, for which the viability (added at infection) was 44%. Further, the viability (added 21 h post infection) is 38.8%. In addition, under setting [1], the viability was 49.5%. The viability under setting [2] turned out to be 42.9%. Further, under setting [3], the viability came out at 43.8%. This molecule showed a viability under setting [4] of 31.1%.
